Most compounds without a hit are left out; they make up all but 3.5% or so of the library.
NF-kB expr up: NF-kB expression increase, human neuronal cells; NF-kB reporter expression; active compounds read high; AID 1239; 190,000 compounds, 1.6% hits; fold change at 12.5 µM; in the data active = fold change above about 3.3
Pf gamet viab: inhibitors of late stage P. falciparum gametocyte viability | P. falciparum stage V gametocytes, ATP luminescence, 24 h | inhibition, % at 10.9 µM | 150,000 compounds, 0.065% hits | AID 743093;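 active = inhibition above the mean plus 3 SD of compounds within the control limits, set per campaign, cut at about 38% in these data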;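 note: 0% = DMSO wells and 100% = medium only without gametocytes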
FLuc act counter: firefly luciferase counter-screen for stimulation assays; activation factor at 10 µM; 200,000 tested, under 10 active; ATPlite luciferase biochemical, luminescence, 10 min; 0 = ATP-free wells, 1 = DMSO control;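 active = luciferase activation factor, scaled between plate controls, of at least 2 with compound at 10 µM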
Target sequence (P08659 whole entry, looked up): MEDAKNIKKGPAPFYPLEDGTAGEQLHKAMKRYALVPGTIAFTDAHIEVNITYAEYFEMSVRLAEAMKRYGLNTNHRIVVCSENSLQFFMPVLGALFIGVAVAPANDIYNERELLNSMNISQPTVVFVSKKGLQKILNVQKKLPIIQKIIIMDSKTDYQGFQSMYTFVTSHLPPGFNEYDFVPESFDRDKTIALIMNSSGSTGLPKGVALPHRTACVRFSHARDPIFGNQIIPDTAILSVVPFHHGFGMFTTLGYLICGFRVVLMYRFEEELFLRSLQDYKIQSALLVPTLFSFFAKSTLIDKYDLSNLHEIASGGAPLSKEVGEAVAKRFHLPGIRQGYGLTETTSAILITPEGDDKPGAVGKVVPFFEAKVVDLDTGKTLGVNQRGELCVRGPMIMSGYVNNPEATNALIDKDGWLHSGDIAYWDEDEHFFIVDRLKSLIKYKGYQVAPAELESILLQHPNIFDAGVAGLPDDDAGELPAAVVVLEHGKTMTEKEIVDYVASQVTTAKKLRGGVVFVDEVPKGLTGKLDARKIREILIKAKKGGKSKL
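Assay system: Luciferase/luciferin detection reagent, cell-free biochemical luciferase assay / Also added: ATP substrate / Schedule: 10 min at ambient temperature / Measured by: luminescence measurement of luciferase light output / Benchmarks: low control with PBS replacing ATP, high control enzyme plus ATP without compound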
APP 5'UTR act: APP 5'UTR luciferase reporter activation | SH-SY5Y APP 5'UTR luciferase reporter, luminescence; zero percent = DMSO vehicle wells | activation, % at 2 µM | 190,000 compounds, 1% hits | AID 1276;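 active = activation above a set limit, based on mean plus 3 SD of controls, cut at about 140% in these data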
STAT1 activator: activators of IFN-gamma induced STAT1 signaling; NIH 3T3 STAT1-luciferase reporter, luminescence; 100% = IFN-gamma alone, no compound; activation (% of control), % at 5.5 µM; 200,000 compounds, 2.6% hits;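 active = activation above the screen-wide mean activation plus 3 SD, cut at about 130% in these data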;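 note: raw ratio to IFN-gamma control signal so 100% means no change and 0% no light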
FLuc inh counter: inhibits firefly luciferase, flagging false hits in luciferase inhibition screens. P08659. ATPLite firefly luciferase biochemical luminescence, 10 min. inhibition, % at 10 µM. 200,000 compounds, 1.5% hits. AID 1006;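 active = inhibition above about 50% when tested at 10 µM, limit read from the data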
The depositor's hits bear a star.

For Nc1n[nH]c(N)c1N=Nc1ccc(F)cc1 the results were NF-kB expr up 1.5, Pf gamet viab -10, FLuc act counter 0.9, APP 5'UTR act 19, STAT1 activator 109 and FLuc inh counter 8.
Screening Cc1ccc(-n2c(C)cc(C(=O)COC(=O)c3ccc[nH]c3=O)c2C)cc1 returned NF-kB expr up 1.6, FLuc act counter 0.2, APP 5'UTR act 65, STAT1 activator 124 and FLuc inh counter 81*.
`CCOC(=O)C1(CCCc2ccccc2)CCN(C(=O)CCn2cncn2)CC1` gave NF-kB expr up 0.71, Pf gamet viab -11, FLuc act counter 1, APP 5'UTR act 16, STAT1 activator 108 and FLuc inh counter -3.
For CC(C)(C)n1ncc2c(=O)n(CC(=O)Nc3ccccc3)cnc21 the results were NF-kB expr up 1.4, FLuc act counter 1.1, APP 5'UTR act -8, STAT1 activator 100 and FLuc inh counter -5.
Screening COc1cc(C2C(C#N)=C(N)Oc3cc(N)ccc32)cc(OC)c1OC (centres undefined) returned NF-kB expr up 3.7*, Pf gamet viab -16, FLuc act counter 1, APP 5'UTR act -95, STAT1 activator 109 and FLuc inh counter 1.
`O=C(COC(=O)c1cccc(NC(=O)c2ccco2)c1)c1ccc(Br)cc1` gave NF-kB expr up 1.2, Pf gamet viab 4, FLuc act counter 0.4, APP 5'UTR act 27, STAT1 activator 120 and FLuc inh counter 60*.
Screening Cn1cc([N+](=O)[O-])c(C(=O)Nc2ccc(C(=O)N3CCCCC3)cc2)n1 returned NF-kB expr up 1, Pf gamet viab 1, FLuc act counter 1, APP 5'UTR act -21, STAT1 activator 95 and FLuc inh counter -3.
Screening COC(=O)c1sc(NC(=S)NC(=O)c2cccc(C)c2)nc1C returned NF-kB expr up 0.86, FLuc act counter 0.5, APP 5'UTR act 29, STAT1 activator 95 and FLuc inh counter 50.
FC(F)C(F)(F)C(F)(F)C(F)(F)c1cc(-c2ccccc2)n[nH]1 was read as NF-kB expr up 5.1*, Pf gamet viab -10, FLuc act counter 1.1, APP 5'UTR act 25, STAT1 activator 126 and FLuc inh counter -8.
For CCOc1cc(C2NC(=O)NC(C)=C2C(=O)NCc2ccccc2)c(Cl)cc1O (centres undefined) the results were NF-kB expr up 1.4, FLuc act counter 1, APP 5'UTR act -2, STAT1 activator 100 and FLuc inh counter -5.
For COc1ccc(S(=O)(=O)N2Cc3ccccc3CC2C(=O)Nc2ccc3c(c2)OCO3)cc1 (centres undefined) the results were NF-kB expr up 1.2, FLuc act counter 1, APP 5'UTR act 21, STAT1 activator 106 and FLuc inh counter 4.
`O=S(=O)(Nc1cccnc1)c1ccc(Cl)cc1` gave NF-kB expr up 0.81, FLuc act counter 1.1, APP 5'UTR act 10, STAT1 activator 96 and FLuc inh counter -6.
c1ccc(-c2cnc(-c3ccccc3)nc2)cc1 was read as NF-kB expr up 9.4*, FLuc act counter 0.3, APP 5'UTR act 79, STAT1 activator 123 and FLuc inh counter 66*.
Screening O=C(O)c1ccc(Nc2nc(-c3ccccc3)cs2)cc1 returned NF-kB expr up 4.7*, Pf gamet viab -9, FLuc act counter 0.9, APP 5'UTR act 126, STAT1 activator 145* and FLuc inh counter 8.
For COc1ccc2nc3ccccc3nc2c1N the results were Pf gamet viab -19.
For COC(=O)C(C(=O)OC)c1ccc(NC(=O)c2cccc(Cl)c2)cc1 the results were NF-kB expr up 1.2, Pf gamet viab -9, FLuc act counter 1.1, APP 5'UTR act 47, STAT1 activator 110 and FLuc inh counter -8.
Screening COc1ccc2cc(/C=N/NC(=O)CN(c3ccccc3OC)S(=O)(=O)c3ccccc3)c(Cl)nc2c1 returned Pf gamet viab -7.
CCCC(=O)Nc1ccc(C#Cc2ccccc2)cc1 was read as NF-kB expr up 2.9, Pf gamet viab -26, FLuc act counter 1, APP 5'UTR act 121, STAT1 activator 140* and FLuc inh counter 4.
For Cc1cccc(Nc2ncnc3c2cnn3C)c1 the results were NF-kB expr up 1, Pf gamet viab -2, FLuc act counter 1.1, APP 5'UTR act 8, STAT1 activator 106 and FLuc inh counter -6.
`Cc1cc(CN(C)C(=O)CCc2nnc(Cc3cccc(C(F)(F)F)c3)o2)on1` gave NF-kB expr up 2.4, Pf gamet viab -20, FLuc act counter 1.1, APP 5'UTR act 18, STAT1 activator 124 and FLuc inh counter -9.
CCNC(=S)N/N=C/c1cc(C)n(-c2ccc(Cl)cc2)c1C was read as NF-kB expr up 1, Pf gamet viab 16, FLuc act counter 0.9, APP 5'UTR act 20, STAT1 activator 144* and FLuc inh counter 8.
CCOc1cc(/C=N/NC(=O)CSc2nncn2C)ccc1OCc1ccccc1 was read as NF-kB expr up 0.96, Pf gamet viab 7, FLuc act counter 1, APP 5'UTR act -13, STAT1 activator 91 and FLuc inh counter 4.
Screening O=c1cc(-c2ccsc2)oc2cc(-c3ccc4c(c3)OCO4)ccc12 returned Pf gamet viab 7.
COCC(=O)Nc1nc2ccccc2s1 was read as NF-kB expr up 1.9, FLuc act counter 1, APP 5'UTR act 7, STAT1 activator 120 and FLuc inh counter -2.
For O=C(Nc1ccc2c(c1)CCC2)c1cc2ccccc2o1 the results were NF-kB expr up 11*, FLuc act counter 0.5, APP 5'UTR act 185*, STAT1 activator 151* and FLuc inh counter 54*.
O=C(Cc1ncc(C(F)(F)F)cc1Cl)N1CCN(c2ccc(F)cc2)CC1 was read as NF-kB expr up 1, Pf gamet viab -11, FLuc act counter 1, APP 5'UTR act 14, STAT1 activator 109 and FLuc inh counter -4.
Cc1nn(Cc2ccccc2)c(Cl)c1/C=C/C(=O)OCC(=O)N(C)C1CCS(=O)(=O)C1 (centres undefined) was read as NF-kB expr up 1.3, Pf gamet viab 1, FLuc act counter 1, APP 5'UTR act 7, STAT1 activator 105 and FLuc inh counter -2.
`COc1ccc2c(CC(=O)Nc3ncc(C)s3)coc2c1` gave NF-kB expr up 1.2, Pf gamet viab 14, FLuc act counter 0.8, APP 5'UTR act 89, STAT1 activator 141* and FLuc inh counter 18.
Oc1cccc2ccc(/C=C/c3cccs3)nc12 was read as NF-kB expr up 3.2, Pf gamet viab 12, FLuc act counter 0.7, APP 5'UTR act 148*, STAT1 activator 100 and FLuc inh counter 33.
`O=C(COC(=O)C1CC1)Nc1ccc(N=Nc2ccccc2)cc1` gave NF-kB expr up 1.2, Pf gamet viab -7, FLuc act counter 1, APP 5'UTR act 101, STAT1 activator 136* and FLuc inh counter -2.
For CC(C)c1ccc(/C=C/c2ccc(=O)n(C)n2)cc1 the results were NF-kB expr up 7.5*, Pf gamet viab 9, FLuc act counter 0.2, APP 5'UTR act 122, STAT1 activator 131* and FLuc inh counter 83*.

Source: PubChem
